Source: ChEMBL document CHEMBL1137183, “4-Aryl-3-(mercapto)quinolin-2-ones: novel maxi-K channel opening relaxants of corporal smooth muscle” (Bioorg Med Chem Lett, 2004)
Converted amounts (≈) assume the structure as drawn.

Experiments:
Oryctolagus cuniculus = species: Oryctolagus cuniculus; assay: Percentage inhibition by the compound in isolated rabbit corpus cavernosum at 10 uM; format: functional
Method in brief: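 New Zealand white rabbits (3.4–3.7 kg) euthanized by pentobarbital overdose. Corpus cavernosum strips, 3–5 mm, cut after removal of the tunica and held in modified Krebs-Henseleit bicarbonate buffer at 37 °C. Isometric force recorded. Strips pre-contracted with phenylephrine 3 μM to a steady force, then compound added. Result is % inhibition of force relative to vehicle control; n given per value.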

[1] = Effect on maxi-K mediated outward current in xenopus laevis oocytes at 20 uM; format: functional, Xenopus sp., Oocyte
Method in brief: (§1)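 Two-electrode voltage clamp of whole-cell outward K+ current in Xenopus laevis oocytes expressing cloned hSlo maxi-K channels. Single drug concentration per line. Current is the iberiotoxin-sensitive fraction, tested in at least five oocytes. Value is the average current as a percentage of drug-free control (100%).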

[2] = Solubility was determined; format: physicochemical
Method in brief: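 Aqueous solubility measured in HPLC-grade water by a UV absorptivity method, reported in mg/mL.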

[3] = Effect on maxi-K mediated outward current in xenopus laevis oocytes at 5 uM; format: functional, Xenopus sp., Oocyte; method in brief: as §1
Oocyte = assay: Effect on maxi-K mediated outward current in xenopus laevis oocytes at 20 uM; In soluble; format: functional, cell-based; settings: Xenopus sp.; method in brief: as §1

| Compound | Inhibition (Oryctolagus cuniculus) | hSlo current [1] | solubility [2] | hSlo current [3] | hSlo current (Oocyte) |
| --- | --- | --- | --- | --- | --- |
| OCCSc1c(O)nc2ccc(C(F)(F)F)cc2c1-c1cc(Cl)ccc1O | 43% | 348% | 4 µg/mL (≈ 9.62 µM) | – | – |
| Oc1ccc(Cl)cc1-c1c(S)c(O)nc2ccc(C(F)(F)F)cc12 | – | 197% | 3 µg/mL (≈ 8.07 µM) | – | – |
| CSc1c(O)nc2ccc(C(F)(F)F)cc2c1-c1cc(Cl)ccc1O | 22% | 231% | < 1 µg/mL | – | – |
| CC(C)(C)Sc1c(O)nc2ccc(C(F)(F)F)cc2c1-c1cc(Cl)ccc1O | – | – | < 1 µg/mL | 73% | Insoluble |
| OCCCSc1c(O)nc2ccc(C(F)(F)F)cc2c1-c1cc(Cl)ccc1O | 23% | 242% | 3 µg/mL (≈ 6.98 µM) | – | – |
| OCC(O)CSc1c(O)nc2ccc(C(F)(F)F)cc2c1-c1cc(Cl)ccc1O (centres undefined) | 31% | 246% | 190 µg/mL (≈ 426 µM) | – | – |
| O=c1[nH]c2cc(C(F)(F)F)ccc2n1-c1cc(Cl)ccc1O | 31% | 132% | – | – | – |
